≈ marks a conversion by molar mass, not a printed value.
Experiments:
[1] = biological target: T1, Cytochrome P450 1A2 (Homo sapiens, UniProt P05177); experiment: Inhibition of CYP1A2; type: ADME
T1 sequence (P05177 whole entry): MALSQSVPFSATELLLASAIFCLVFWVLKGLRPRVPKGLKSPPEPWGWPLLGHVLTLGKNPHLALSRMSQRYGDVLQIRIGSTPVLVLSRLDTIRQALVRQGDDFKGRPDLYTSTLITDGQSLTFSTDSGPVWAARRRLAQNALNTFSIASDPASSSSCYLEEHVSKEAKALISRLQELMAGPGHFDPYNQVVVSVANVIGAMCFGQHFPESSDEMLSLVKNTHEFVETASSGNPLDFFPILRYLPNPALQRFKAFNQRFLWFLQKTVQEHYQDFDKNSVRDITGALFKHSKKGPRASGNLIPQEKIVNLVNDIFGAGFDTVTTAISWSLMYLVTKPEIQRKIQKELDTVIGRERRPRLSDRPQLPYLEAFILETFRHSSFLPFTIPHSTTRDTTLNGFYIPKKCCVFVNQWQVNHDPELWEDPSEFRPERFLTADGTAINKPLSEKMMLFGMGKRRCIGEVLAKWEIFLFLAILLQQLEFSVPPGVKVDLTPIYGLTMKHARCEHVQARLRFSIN

[2] = test system: Rattus norvegicus; experiment: Antiinflammatory activity in rat assessed as inhibition of LPS-induced TNFalpha production at 1 mg/kg, po administered 4 hrs prior to LPS-challenge measured after 1 to 1.5 hrs by ELISA relative to vehicle-treated control; type: functional
In short: (§1)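 Rats dosed orally with compound suspended in 0.5% methylcellulose/0.1% Tween-80, 4 h before LPS (10 μg/animal, ip). At 1.0 or 1.5 h after LPS, retro-orbital blood collected into heparin under anesthesia. Plasma diluted one-fifth and assayed by rat TNF-α ELISA. Percent inhibition taken relative to vehicle group (n = 3−4).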

[3] = biological target: Mitogen-activated protein kinase 14 (Homo sapiens, UniProt Q16539); experiment: Inhibition of human MAPK p38alpha by Z'-LYTE assay
Chain of Mitogen-activated protein kinase 14 (Q16539 whole entry, looked up): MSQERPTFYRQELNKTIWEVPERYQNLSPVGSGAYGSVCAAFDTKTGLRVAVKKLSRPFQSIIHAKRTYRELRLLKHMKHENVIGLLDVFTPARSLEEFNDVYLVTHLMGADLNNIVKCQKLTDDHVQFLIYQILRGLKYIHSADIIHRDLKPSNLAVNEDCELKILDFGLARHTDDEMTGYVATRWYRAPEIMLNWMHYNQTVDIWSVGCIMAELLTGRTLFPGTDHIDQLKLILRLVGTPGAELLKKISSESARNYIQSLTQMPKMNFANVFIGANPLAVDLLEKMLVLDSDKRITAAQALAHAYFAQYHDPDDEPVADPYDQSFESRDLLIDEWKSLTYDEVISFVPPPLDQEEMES
In short: (§2)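 Human p38α or p38β kinase activity measured by Z′-Lyte kinase assay system.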

[4] = Half life in Sprague-Dawley rat at 1 mg/kg, iv; type: ADME, organism-based; set-up: dose 1 mg/kg, route intravenous; conditions: in vivo
In short: (§3)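 Sprague-Dawley rats given 1 mg/kg iv and po, compound dissolved in PEG400. Plasma obtained by centrifugation of collected blood, drug levels quantified by LC/MS/MS. Values are mean ± SD of n = 3.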

[5] = biological target: Voltage-gated inwardly rectifying potassium channel KCNH2 (Homo sapiens, UniProt Q12809); experiment: Inhibition of human ERG by Rb ion flux assay
Chain of Voltage-gated inwardly rectifying potassium channel KCNH2 (Q12809 whole entry): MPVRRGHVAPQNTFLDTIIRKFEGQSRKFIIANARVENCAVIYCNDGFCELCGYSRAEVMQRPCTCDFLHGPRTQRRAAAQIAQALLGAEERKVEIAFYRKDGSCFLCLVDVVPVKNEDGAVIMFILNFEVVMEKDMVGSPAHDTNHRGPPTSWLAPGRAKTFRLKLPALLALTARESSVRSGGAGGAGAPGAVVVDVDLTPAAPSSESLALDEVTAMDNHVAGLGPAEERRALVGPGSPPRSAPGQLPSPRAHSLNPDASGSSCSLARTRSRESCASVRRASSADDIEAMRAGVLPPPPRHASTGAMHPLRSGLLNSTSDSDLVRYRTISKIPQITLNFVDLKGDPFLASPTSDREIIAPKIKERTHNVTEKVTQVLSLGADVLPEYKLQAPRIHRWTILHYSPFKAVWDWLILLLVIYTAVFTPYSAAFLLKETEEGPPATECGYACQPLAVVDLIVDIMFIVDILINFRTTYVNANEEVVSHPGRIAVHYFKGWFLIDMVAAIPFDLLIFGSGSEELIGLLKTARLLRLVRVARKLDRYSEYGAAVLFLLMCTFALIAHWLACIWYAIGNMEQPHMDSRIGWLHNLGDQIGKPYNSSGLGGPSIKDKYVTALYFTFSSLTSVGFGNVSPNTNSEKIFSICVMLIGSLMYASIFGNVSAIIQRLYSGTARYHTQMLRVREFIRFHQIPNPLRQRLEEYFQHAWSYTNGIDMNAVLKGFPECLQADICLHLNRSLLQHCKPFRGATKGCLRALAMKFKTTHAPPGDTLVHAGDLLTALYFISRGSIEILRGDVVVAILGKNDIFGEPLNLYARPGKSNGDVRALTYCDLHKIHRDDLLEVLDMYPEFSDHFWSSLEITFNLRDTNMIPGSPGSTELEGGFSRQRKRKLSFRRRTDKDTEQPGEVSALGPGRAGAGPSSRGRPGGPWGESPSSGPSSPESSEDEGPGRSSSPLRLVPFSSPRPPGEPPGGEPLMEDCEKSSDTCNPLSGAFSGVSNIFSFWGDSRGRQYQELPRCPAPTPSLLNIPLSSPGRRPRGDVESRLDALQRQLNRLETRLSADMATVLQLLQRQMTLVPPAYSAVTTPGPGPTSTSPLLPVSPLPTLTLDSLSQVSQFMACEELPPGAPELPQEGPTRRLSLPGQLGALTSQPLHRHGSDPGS

[6] = biological target: Cytochrome P450 2C19 (Homo sapiens, UniProt P33261); experiment: Inhibition of CYP2C19; type: ADME
Chain of Cytochrome P450 2C19 (P33261 whole entry): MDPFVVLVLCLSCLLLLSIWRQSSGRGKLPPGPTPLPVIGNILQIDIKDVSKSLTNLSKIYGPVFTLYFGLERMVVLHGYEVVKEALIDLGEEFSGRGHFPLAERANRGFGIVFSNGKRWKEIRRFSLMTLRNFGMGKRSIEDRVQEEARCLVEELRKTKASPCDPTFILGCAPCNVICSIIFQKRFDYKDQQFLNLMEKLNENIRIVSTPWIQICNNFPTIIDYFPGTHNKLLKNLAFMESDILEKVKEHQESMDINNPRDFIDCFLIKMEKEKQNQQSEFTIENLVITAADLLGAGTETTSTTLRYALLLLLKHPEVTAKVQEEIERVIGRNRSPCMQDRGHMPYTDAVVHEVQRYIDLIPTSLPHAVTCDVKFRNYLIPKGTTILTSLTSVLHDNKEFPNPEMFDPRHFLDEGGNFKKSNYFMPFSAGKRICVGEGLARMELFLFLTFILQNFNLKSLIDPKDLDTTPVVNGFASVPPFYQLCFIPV

[7] = Permeability of the compound by PAMPA assay at pH 6.5; type: ADME; conditions: read-out: permeability
In short: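 PAMPA with pION membrane lipid, donor buffer pH 6.5, n = 2.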

[8] = test system: Rattus norvegicus; experiment: (§4) Oral bioavailability in Sprague-Dawley rat at 1 mg/kg; type: ADME, organism-based; conditions: in vivo; in short: as §3
[9] = biological target: Mitogen-activated protein kinase 11 (Homo sapiens, UniProt Q15759); experiment: Inhibition of human MAPK p38beta by Z'-LYTE assay; in short: as §2
Chain of Mitogen-activated protein kinase 11 (Q15759 whole entry): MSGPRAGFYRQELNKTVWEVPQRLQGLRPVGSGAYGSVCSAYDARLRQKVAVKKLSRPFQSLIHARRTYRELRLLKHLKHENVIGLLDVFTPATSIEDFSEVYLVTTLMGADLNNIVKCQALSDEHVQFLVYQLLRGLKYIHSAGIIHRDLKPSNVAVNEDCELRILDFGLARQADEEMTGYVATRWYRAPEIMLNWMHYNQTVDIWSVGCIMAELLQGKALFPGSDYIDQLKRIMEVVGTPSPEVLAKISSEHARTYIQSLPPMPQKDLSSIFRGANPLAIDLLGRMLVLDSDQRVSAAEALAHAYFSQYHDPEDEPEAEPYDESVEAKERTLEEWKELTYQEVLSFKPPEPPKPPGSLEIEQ

[10] = biological target: Cytochrome P450 2C9 (Homo sapiens, UniProt P11712); experiment: Inhibition of CYP2C9; type: ADME
Chain of Cytochrome P450 2C9 (P11712 whole entry): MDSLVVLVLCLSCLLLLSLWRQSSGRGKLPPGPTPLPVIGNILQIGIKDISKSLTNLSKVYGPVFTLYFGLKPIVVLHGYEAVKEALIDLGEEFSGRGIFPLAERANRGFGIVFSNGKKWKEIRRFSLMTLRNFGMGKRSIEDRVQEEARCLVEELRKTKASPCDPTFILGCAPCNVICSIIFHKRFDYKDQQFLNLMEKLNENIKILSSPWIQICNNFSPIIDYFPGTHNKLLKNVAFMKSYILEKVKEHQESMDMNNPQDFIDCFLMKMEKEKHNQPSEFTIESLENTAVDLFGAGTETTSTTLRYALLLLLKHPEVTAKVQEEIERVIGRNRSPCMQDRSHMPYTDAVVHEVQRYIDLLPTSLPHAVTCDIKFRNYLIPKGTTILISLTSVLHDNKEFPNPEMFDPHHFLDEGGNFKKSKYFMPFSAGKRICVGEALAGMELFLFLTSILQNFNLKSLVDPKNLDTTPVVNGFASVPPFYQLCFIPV

[11] = test system: Rattus norvegicus; experiment: Antiinflammatory activity in po dosed rat assessed as inhibition of LPS-induced TNFalpha production administered 4 hrs prior to LPS-challenge measured after 1 to 1.5 hrs by ELISA relative to vehicle-treated control; type: functional; in short: as §1
[12] = test system: THP-1; experiment: Antiinflammatory activity in human THP1 cells assessed as inhibition of LPS-induced TNFalpha production after 20 hrs; type: functional, cell-based; conditions: THP-1, 20 h
In short: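 THP-1 human monocytic cells kept in RPMI 1640 with 10% FBS, penicillin and streptomycin at 37 °C, 5% CO2. Cells (1 × 10^5/well) stimulated with LPS (10 μg/mL final, E. coli 055:B5) with compound or 0.1% DMSO vehicle for 20 h at 37 °C. Supernatant TNF-α compared with DMSO control. IC50 given as mean of triplicate experiments.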

[13] = test system: Rattus norvegicus; experiment: (§5) AUC in Sprague-Dawley rat at 1 mg/kg, po; type: ADME, organism-based, Plasma; set-up: dose 1 mg/kg, route oral; conditions: in vivo; in short: as §3
[14] = Solubility of the compound at pH 6.8; type: physicochemical; conditions: buffer
[15] = biological target: Mitogen-activated protein kinase 9 (Homo sapiens, UniProt P45984); experiment: Inhibition of human recombinant JNK2alpha2-mediated ATF-2 phosphorylation after 30 mins by immunoblotting method
Chain of Mitogen-activated protein kinase 9 (P45984 whole entry): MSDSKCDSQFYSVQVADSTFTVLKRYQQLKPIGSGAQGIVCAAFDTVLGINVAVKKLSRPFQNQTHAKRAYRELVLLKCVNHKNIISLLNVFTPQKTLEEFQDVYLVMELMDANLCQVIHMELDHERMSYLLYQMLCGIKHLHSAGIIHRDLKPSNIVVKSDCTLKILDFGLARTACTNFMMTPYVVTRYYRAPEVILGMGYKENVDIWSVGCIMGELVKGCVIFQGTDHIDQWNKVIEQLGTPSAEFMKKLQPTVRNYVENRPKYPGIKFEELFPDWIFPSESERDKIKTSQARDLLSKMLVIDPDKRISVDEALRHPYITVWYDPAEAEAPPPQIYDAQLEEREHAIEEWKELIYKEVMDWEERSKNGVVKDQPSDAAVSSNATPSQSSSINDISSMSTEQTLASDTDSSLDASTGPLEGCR

[16] = test system: Rattus norvegicus; experiment: Antiinflammatory activity in po dosed Lewis rat assessed as suppression of Mycobacterium tuberculosis adjuvant-induced paw edema administered QD from days 15 to 24 post adjuvant-challenge measured on day 25 relative to vehicle-treated control; type: functional; conditions: 600 h
In short: (§6)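 Female Lewis rats, 7 weeks old; arthritis induced on day 0 by 0.5 mg M. tuberculosis in 50 μL liquid paraffin injected into right hind footpad. Randomized on day 15 (n ≥ 5) by left hind paw volume increase and body weight; drug suspended in 0.5% methylcellulose given orally once daily days 15–24. Left hind paw volume measured day 25 by water displacement plethysmometry; edema expressed as percentage of control.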

[17] = test system: Rattus norvegicus; experiment: Antiinflammatory activity in Lewis rat assessed as suppression of Mycobacterium tuberculosis adjuvant-induced paw edema at 1 mg/kg, po administered QD from days 15 to 24 post adjuvant-challenge measured on day 25 relative to vehicle-treated control; type: functional; in short: as §6
[18] = biological target: Cytochrome P450 2D6 (Homo sapiens, UniProt P10635); experiment: Inhibition of CYP2D6; type: ADME
Chain of Cytochrome P450 2D6 (P10635 whole entry): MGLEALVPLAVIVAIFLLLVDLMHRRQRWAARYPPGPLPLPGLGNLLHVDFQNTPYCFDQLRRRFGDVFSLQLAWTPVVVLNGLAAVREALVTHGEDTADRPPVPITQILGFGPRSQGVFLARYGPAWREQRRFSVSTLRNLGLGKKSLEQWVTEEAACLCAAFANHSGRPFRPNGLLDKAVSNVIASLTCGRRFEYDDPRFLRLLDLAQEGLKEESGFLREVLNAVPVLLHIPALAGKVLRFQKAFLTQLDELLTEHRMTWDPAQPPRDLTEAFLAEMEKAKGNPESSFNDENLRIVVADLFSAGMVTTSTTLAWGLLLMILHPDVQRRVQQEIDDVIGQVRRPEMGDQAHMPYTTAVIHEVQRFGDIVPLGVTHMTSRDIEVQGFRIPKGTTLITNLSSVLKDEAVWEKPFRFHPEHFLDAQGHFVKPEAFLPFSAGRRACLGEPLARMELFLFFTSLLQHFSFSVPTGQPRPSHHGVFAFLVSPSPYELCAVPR

[19] = Volume of distribution at steady state in Sprague-Dawley rat at 1 mg/kg, iv; type: ADME, organism-based; set-up: dose 1 mg/kg, route intravenous; conditions: in vivo, read-out: Vdss; in short: as §3
[20] = as §4; type: ADME, organism-based; conditions: Sprague-Dawley, in vivo; in short: as §3
[21] = Total clearance in Sprague-Dawley rat at 1 mg/kg, iv; type: ADME, organism-based; set-up: dose 1 mg/kg, route intravenous; conditions: in vivo; in short: as §3
[22] = Intrinsic clearance in rat liver microsomes in presence of NADPH; type: ADME, Microsome; conditions: read-out: CLH
In short: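 Incubation with rat liver microsomes in the presence of an NADPH-generating system, n = 2.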

[23] = as §5; type: ADME, organism-based, Plasma; set-up: dose 1 mg/kg, route oral; conditions: Sprague-Dawley, plasma; in short: as §3
[24] = Half life in rat liver homogenate; type: ADME, tissue-based
[25] = test system: Rattus norvegicus; experiment: Antiinflammatory activity in rat assessed as inhibition of LPS-induced TNFalpha production at 3.2 mg/kg, po administered 4 hrs prior to LPS-challenge measured after 1 to 1.5 hrs by ELISA relative to vehicle-treated control; type: functional; in short: as §1

Compound | inhibition in vivo at 1 mg/kg [2] [%] | half-life [4] [h] | Papp [7] [×10⁻⁶ cm/s] | IC50 [12] [nM] | Activity [17] [%] | Vd [19] [L/kg] | further results
Cc1ccccc1-n1nc(-c2c(-c3ccc(F)cc3)nn3c2NC[C@@H](CO)C3)ccc1=O [AS1940477] | 92 | 5.15 | 19.7 | 0.6 | 71.3 | 0.77 | IC50 [1]: > 50000 nM; IC50 [3]: 11 nM; IC50 [5]: > 100000 nM; IC50 [6]: > 50000 nM; F [8]: 61.8%; IC50 [9]: 36 nM; IC50 [10]: 19000 nM; ED50 [11]: 0.05 mg/kg; AUC [13]: 1518 ng·h/mL; solubility [14]: 42 µg/mL (≈ 97.3 µM); IC50 [15]: > 10000 nM; ED30 [16]: 0.15 mg/kg; IC50 [18]: > 50000 nM
O=c1ncn2nc(Sc3ccc(F)cc3F)ccc2c1-c1c(Cl)cccc1Cl [NEFLAMAPIMOD] | – | – | – | – | – | – | ED50 [11]: 39.9 mg/kg; ED30 [16]: 92 mg/kg
CNc1c(-c2ccc(=O)n(-c3ccccc3C)n2)c(-c2ccc(F)cc2)nn1C | 86 | 0.66 | 30 | 6 | 37 | 0.65 | bioavailability [20]: 28.6%; clearance [21]: 20.6 mL/min/kg; CLint scaled [22]: 213 mL/min/kg; AUC [23]: 235 ng·h/mL; half-life [24]: 0.66 h
Cc1ccccc1-n1nc(-c2c(-c3ccc(F)cc3)nn3c2N[C@H](CO)CC3)ccc1=O | 98 | 5.95 | 22 | 0.37 | 62.3 | 0.98 | bioavailability [20]: 100%; clearance [21]: 3.8 mL/min/kg; AUC [23]: 4500 ng·h/mL
Cc1ccccc1-n1nc(-c2c(-c3ccc(F)cc3)nn3c2N[C@@H](CO)CC3)ccc1=O | 98 | – | 23 | 0.46 | – | – | –
Cc1ccc(-n2nc(C(C)(C)C)cc2NC(=O)Nc2ccc(OCCN3CCOCC3)c3ccccc23)cc1 [DORAMAPIMOD] | – | – | – | – | – | – | ED50 [11]: 2.6 mg/kg; ED30 [16]: 5.8 mg/kg
Cc1ccccc1-n1nc(-c2c(-c3ccc(F)cc3)nn3c2NC[C@H](O)C3)ccc1=O | 89 | 9.01 | 17 | 1.8 | 51 | 4.21 | F [8]: 81%; AUC [13]: 457 ng·h/mL
Cc1ccccc1-n1nc(-c2c(-c3ccc(F)cc3)nn3c2NC[C@@H](O)C3)ccc1=O | 94 | 3.89 | 16 | 0.85 | 61.4 | 1.23 | F [8]: 67.7%; AUC [13]: 763 ng·h/mL
Cc1ccccc1-n1nc(-c2c(-c3ccc(F)cc3)nn3cc(CO)cnc23)ccc1=O | 11 | – | – | 23 | – | – | –
Cc1ccccc1-n1nc(-c2c(-c3ccc(F)cc3)nn3c2NCC(CN2CCN(C)CC2)C3)ccc1=O (centres undefined) | 88 | – | 21 | 1.1 | – | – | –
Cc1ccccc1-n1nc(-c2c(-c3ccc(F)cc3)nn3c2NCC3)ccc1=O | – | – | – | 106 | – | – | –
Cc1ccccc1-n1nc(-c2c(-c3ccc(F)cc3)nn3c2NC[C@H](CO)C3)ccc1=O | 92 | 3.82 | – | 0.95 | 59.7 | 1.11 | F [8]: 103.6%; AUC [13]: 1217 ng·h/mL
O=c1ccc(-c2c(-c3ccccc3)nn3ccccc23)nn1CC1(O)CCCCC1 | – | – | – | 14 | – | – | CLint scaled [22]: 195 mL/min/kg; inhibition in vivo at 3.2 mg/kg [25]: 43%
Cc1ccccc1-n1nc(-c2c(-c3ccc(F)cc3)nn3c2NCCC3)ccc1=O | 93 | – | 30 | 1 | – | – | CLint scaled [22]: 94 mL/min/kg
Cc1ccccc1-n1nc(-c2c(-c3ccc(F)cc3)nn3c2OCCC3)ccc1=O | 33 | – | – | 10 | – | – | –
